The source of these data is ChEMBL document CHEMBL1130129, “Immunologically specific activation of a cephalosporin derivative of mitomycin C by monoclonal antibody beta-lactamase conjugates” (J Med Chem, 1997).

A word on the IC50: it is the point on the concentration scale where inhibition reaches its midpoint.

Common to all, as to format: functional, cell-based
Assay [1] relates to H2987 cell line. The assay can be described thus: Inhibitory activity against H2987, human lung adenocarcinoma cell line in absence of Enterobacter cloacae bL. Summed up:
(§1)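 Cells plated at 4000 or 8000/well in IMDM with 10% FBS, left to adhere 18 h at 37 °C, then washed with RPMI/10% FBS. Compound exposure 1 h at 37 °C with no enzyme, followed by IMDM wash and 18 h culture. [3H]thymidine pulse at 1 µCi/well (18 h at 4000 cells/well, 6 h at 8000). IC50 is the concentration giving 50% incorporation versus untreated cells; mean of five experiments.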

Assay [2] deals with Clone 62. The assay can be described thus: Inhibitory activity against clone62, a mouse melanoma cell line in absence of Enterobacter cloacae bL. Summed up:
as §1

The test system of assay [3] is H2987 cell line. As to the kind of experiment: Inhibitory activity against H2987, human lung adenocarcinoma cell line in presence of Enterobacter cloacae bL. The procedure, abridged:
(§2)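 Adherent cells (4000 or 8000/well, 18 h, 37 °C, IMDM/10% FBS) washed with RPMI/10% FBS. Exposed 1 h at 37 °C to graded compound concentrations together with purified E. cloacae β-lactamase (10 µg/mL), then washed and cultured 18 h. [3H]thymidine pulse at 1 µCi/well (18 h or 6 h by seeding density). IC50 is 50% incorporation relative to untreated controls; five independent experiments.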

In assay [4] the test system is Clone 62. As to the kind of experiment: Inhibitory activity against clone62, a mouse melanoma cell line in presence of Enterobacter cloacae bL. The procedure, abridged: as §2

For `CO[C@@]12[C@H](COC(N)=O)C3=C(C(=O)C(C)=C(N)C3=O)N1C[C@@H]1N[C@@H]12` [MITOMYCIN], the IC50 amounted to 1.6 µM in assay [1] and 1.5 µM in assay [2].
In the case of `CO[C@@]12[C@H](COC(N)=O)C3=C(C(=O)C(C)=C(NCC4=C(C(=O)O)N5C(=O)[C@@H](NC(=O)CCCC(=O)O)[C@H]5SC4)C3=O)N1C[C@@H]1N[C@@H]12`, the IC50 worked out at 26.4 µM in assay [1], 1.2 µM in assay [3], 3 µM in assay [4] and 30.1 µM in assay [2].
In the same order, the values of `CO[C@@]12[C@H](COC(N)=O)C3=C(C(=O)C(C)=C(NCC4=C(C(=O)O)N5C(=O)[C@@H](NC(=O)Cc6ccccc6)[C@H]5SC4)C3=O)N1C[C@@H]1N[C@@H]12` are 10.4 µM, 2.8 µM, 1.4 µM and 3.5 µM.
